What is called half-life is the time in which the quantity being followed falls by half. Higher therefore signals slow decline. In general, efflux ratio refers to a quotient of directional permeabilities that is used to spot active efflux. Usually Papp A→B stands for the apparent permeability from the apical to the basolateral side of a cell layer. What is called Papp B→A is the apparent permeability from the basolateral to the apical side of a cell layer. The logD is the decadic logarithm of the distribution of all forms, ionised or not, between an organic phase and buffer at a given pH. High values mean a more lipophilic compound, low ones a more hydrophilic compound.

The values that follow come from ChEMBL document CHEMBL4052832, “Selective Inhibitors of Human Neuraminidase 3” (J Med Chem, 2018).

A short description of data set [1]: Half life in human liver microsomes at 20 uM by LC-MS analysis. It counts as ADME, microsome. A general note: Liver microsomes are a subcellular fraction often used to study metabolism.
The nature of data set [2]: Efflux ratio of apparent permeability from basolateral to apical side over apical to basolateral side of human Caco2 cells at 62.5 uM after 30 mins by LC-MS analysis. The data set is classed as ADME, cell-based. As to conditions: Caco-2. The method in brief:
(§1)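 Caco-2 monolayer permeation run in triplicate in the apical-to-basolateral and basolateral-to-apical directions. Compound at 62.5 μM in the donor chamber with 0.6% DMSO. Samples taken at 30 min for LC-MS. Papp = (dQ/dt)/(A × c0). Efflux ratio is Papp b→a over Papp a→b.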
In general terms: Passage across Caco-2 layers is used to estimate intestinal permeability.

The nature of data set [3]: Apparent permeability from apical side to basolateral side in human Caco2 cells at 62.5 uM after 30 mins by LC-MS analysis. The data set is classed as ADME, cell-based. As to conditions: Caco-2. The method in brief:
as §1

Data set [4] is described as follows: Apparent permeability from basolateral side to apical side in human Caco2 cells at 62.5 uM after 30 mins by LC-MS analysis. The data set is classed as ADME, cell-based. As to conditions: Caco-2. The method in brief: as §1
The nature of data set [5]: Kinetic solubility of compound in 0.9% NaCl at 10 mM incubated in supersonic bath for 30 mins measured after 24 hrs by LC-MS analysis. The data set is classed as physicochemical. Particulars: read-out: Kinetic_solubility. In outline:
(§2)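 Kinetic solubility. 10 mM DMSO stock diluted 1:100 into 0.1 M Tris-HCl pH 7.4, Prisma HT buffer, or 0.9% NaCl in water (final 1% DMSO). Sonicated 30 min at 25 °C, equilibrated 24 h at 25 °C, filtered (0.2 μm), diluted in MeOH and analysed by LC-MS. Single measurements.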

Data set [6] in a line: Kinetic solubility of compound in Tris-HCl buffer at pH 7.4 at 10 mM incubated in supersonic bath for 30 mins measured after 24 hrs by LC-MS analysis. The data set is classed as physicochemical. As to conditions: Tris-HCl buffer, pH 7.4; read-out: Kinetic_solubility. In outline:
as §2

The nature of data set [7]: Kinetic solubility of compound in Prisma HT 6.5 buffer at pH 7.4 at 10 mM incubated in supersonic bath for 30 mins measured after 24 hrs by LC-MS analysis. It counts as physicochemical. As to conditions: pH 6.5, in the assay text read “at pH 6.5” for “at pH 7.4”, read-out: Kinetic_solubility. In outline:
as §2

A short description of data set [8]: Octanol-water partition coefficient, log D of compound at pH 7.4 at 10 uM after 2 hrs by LC-MS based shake flask analysis. The data set is classed as physicochemical. In outline: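 Shake-flask log D at pH 7.4. Octanol and 0.1 M Tris-HCl pH 7.4, mutually saturated. Compound at 10 μM in buffer with 0.1% DMSO, at two octanol:buffer ratios, each in triplicate.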

Molecules are shown by their SMILES. ≈ marks a conversion by molar mass, not a printed value.

`CCCCOC(=O)C1=C[C@H](O)[C@@H](NC(C)=O)[C@H]([C@H](O)[C@H](O)Cn2cc(-c3ccc(-c4ccccc4)cc3)nn2)O1` registered a half-life at 20 µM in data set [1] of over 1.5 h. In data set [2], the efflux ratio at 0.5 h, 62.5 µM was determined as 6.7. Besides, the Papp A→B at 0.5 h, 62.5 µM in data set [3] was 0.32 ×10⁻⁶ cm/s. Moreover, the Papp B→A at 0.5 h, 62.5 µM in data set [4] came to 2.2 ×10⁻⁶ cm/s. Besides, the solubility kinetic at 24 h, 10000 µM in data set [5] came to 5 µg/mL (≈ 9.08 µM); in data set [6] it was 3.9 µg/mL (≈ 7.08 µM); in data set [7], 3.2 µg/mL (≈ 5.81 µM). The molecule also displayed a logD at 2 h, 10 µM in data set [8] of 3.8.
